In general, IC50 refers to the point on the concentration scale where inhibition reaches its midpoint. A word on the GI50: it is the concentration that inhibits growth by half. Low values mean greater sensitivity of the cells, high ones lower sensitivity of the cells.

Assay [1] addresses T1, Tubulin alpha chain (Sus scrofa, UniProt P02550). Nature of the assay: (§1) Inhibition of tubulin polymerization. (ITP). The procedure, abridged: (§2)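 Tubulin polymerization inhibition, with reaction mixtures containing 10 μM tubulin. Result given as IC50.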
The target in assay [2] is T1, Tubulin alpha chain. Nature of the assay: Inhibition of tubulin polymerization (ITP). The essentials: as §2
For another assay, the system named is RXF 393. Nature of the assay: Inhibition of in vitro tumor cell growth of RXF-393, renal cancer cell line. It counts as functional. The following applies: Homo sapiens.
The target of assay [3] is Tubulin alpha chain (Sus scrofa) (UniProt P02550). Described as §1. The essentials: as §2
Assay [4] can be described thus: Inhibition of in vitro tumor cell growth of […], melanoma. It counts as functional. The following applies: Homo sapiens.
A further assay deals with K562. The assay can be described thus: Inhibition of in vitro tumor cell growth of K-562, leukemia cell line. It counts as functional. The following applies: Homo sapiens.
In another assay the test system is SF-268. Nature of the assay: Inhibition of in vitro tumor cell growth of SF-268, CNS tumor cell line. Format: functional. The conditions noted are these: Homo sapiens.
A further assay deals with HCT-116. Nature of the assay: Inhibition of in vitro tumor cell growth of HCT116, colon cancer cell line. It counts as functional. The following applies: Homo sapiens.
For the next assay, the system named is OVCAR-3. The assay can be described thus: Inhibition of in vitro tumor cell growth of OVCAR-3,ovarian cancer cell line. The conditions noted are these: Homo sapiens. Format: functional.
A further assay relates to SF-295. Nature of the assay: Inhibition of in vitro tumor cell growth of SF-295, CNS tumor cell line. It counts as functional. The conditions noted are these: Homo sapiens.
For a further assay, the system named is NCI-H226. The assay can be described thus: Inhibition of tumor cell growth of NCI-H226, non-small-cell lung cell line. Format: functional. The following applies: Homo sapiens.

T1 sequence (P02550 whole entry, looked up): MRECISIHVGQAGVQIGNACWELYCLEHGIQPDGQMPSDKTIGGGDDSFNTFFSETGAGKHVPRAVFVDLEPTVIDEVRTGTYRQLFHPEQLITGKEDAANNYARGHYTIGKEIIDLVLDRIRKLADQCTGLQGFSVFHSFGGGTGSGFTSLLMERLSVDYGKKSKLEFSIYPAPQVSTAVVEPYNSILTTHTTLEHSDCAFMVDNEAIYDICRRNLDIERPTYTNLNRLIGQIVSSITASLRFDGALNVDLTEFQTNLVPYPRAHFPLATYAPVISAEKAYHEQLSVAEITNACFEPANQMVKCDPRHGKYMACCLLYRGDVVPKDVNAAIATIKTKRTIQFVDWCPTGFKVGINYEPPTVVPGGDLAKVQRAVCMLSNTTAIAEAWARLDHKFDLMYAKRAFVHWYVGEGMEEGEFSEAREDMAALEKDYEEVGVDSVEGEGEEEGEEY
Chain of Tubulin alpha chain (Sus scrofa) (P02550 whole entry, looked up): as above

Consider `O=c1[nH]c(/C=C/c2ccccc2)nc2ccccc12`, for which, on Tubulin alpha chain [1], the half-inhibitory concentration (IC50) came out at 5 µM.
Compound `Cn1c(-c2ccccc2)cc(=O)c2ccccc21` had an IC50 on Tubulin alpha chain [1] of more than 40 µM.
On Tubulin alpha chain [2], `Oc1cc(-c2ccccc2)nc2ccccc12` had a half-maximal inhibitory concentration (IC50) of 7.3 µM.
Regarding `O=c1cc(-c2ccccc2F)[nH]c2ccc(N3CCCC3)cc12`, the GI50 with RXF 393 was less than 0.01 µM; in [4] it was less than 0.01 µM; with K562, 0.0324 µM; in the assay with SF-268, 0.0389 µM. The compound further yielded an IC50 in assay [3] of 0.46 µM.
For the compound `O=c1cc(-c2ccccc2F)[nH]c2cc3c(cc12)OCO3`, growth in assay [4] was halved (GI50) at 0.0209 µM. Also, on Tubulin alpha chain [2], the IC50 was 0.68 µM.
Consider `CCOC(=O)CCCOc1cc(-c2ccccc2F)nc2cc3c(cc12)OCO3`, for which the GI50 in assay [4] was 57.5 µM; with HCT-116, more than 100 µM; in the assay on SF-268, more than 100 µM. Further, the IC50 at Tubulin alpha chain [1] is more than 40 µM.
Turning to `Fc1ccccc1-c1cc(S)c2cc3c(cc2n1)OCO3`, the 50% growth inhibitory concentration (GI50) is 29.5 µM with RXF 393; 21.4 µM with OVCAR-3; 11.7 µM in the assay on SF-295; 4.07 µM in assay [4]; 16.6 µM in the assay with NCI-H226; 5.5 µM with HCT-116. The figures for the GI50 with K562 and with SF-268 were 56.2 µM and 20 µM, respectively.
Turning to `CCOC(=O)COc1cc(-c2ccccc2F)nc2cc3c(cc12)OCO3`, the GI50 with RXF 393 is more than 100 µM; with SF-295 it was more than 100 µM; in [4], 72.4 µM; in the assay with NCI-H226, more than 100 µM; in the assay on HCT-116, 72.4 µM; with K562, 38 µM. For the same compound, the GI50 in the assay on SF-268 was more than 100 µM. For the same compound, on Tubulin alpha chain [1], the IC50 is more than 40 µM.
Take `O=C(O)COc1cc(-c2ccccc2F)nc2cc3c(cc12)OCO3`: the concentration for 50% growth inhibition (GI50) (with RXF 393; in the assay with OVCAR-3; in the assay on SF-295; in assay [4]; in the assay on NCI-H226; with HCT-116) was more than 100 µM each time. Further, the GI50 in the assay with K562 and in the assay on SF-268 was more than 100 µM in each case. In addition, the half-inhibitory concentration (IC50) against Tubulin alpha chain [1] was more than 20 µM.
In turn, `O=C(O)CCCOc1cc(-c2ccccc2F)nc2cc3c(cc12)OCO3` showed an IC50 against Tubulin alpha chain [1] of 12 µM.

These data come from ChEMBL document CHEMBL1134685, “Antitumor Agents. 211. Fluorinated 2-phenyl-4-quinolone derivatives as antimitotic antitumor agents” (J Med Chem, 2001).
